Assay results published in ChEMBL document CHEMBL3272197, “Synthesis and in vitro evaluation of 8-hydroxyquinoline analogs as inhibitors of dental plaque” (J Med Chem, 1976).

Columns and labels:
Streptococcus mutans [1] = assay: Antibacterial activity against Streptococcus mutans 6715 assessed as inhibition of plaque formation in human teeth at 10^-2 M after 24 hrs; format: functional; details: Streptococcus mutans, 6715, 24 h
Summary of the method: (§1)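 Sterilized extracted human teeth were immersed in Me2SO solutions of compound for two 1-min periods, each followed by 1-min air exposure. Teeth were then washed in distilled water for 5 min and incubated anaerobically at 37° in sucrose-containing trypticase broth with S. mutans.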

Streptococcus mutans [2] = assay: Antibacterial activity against Streptococcus mutans 6715 assessed as inhibition of plaque formation in human teeth at 10^-2 M after 48 hrs; format: functional; details: Streptococcus mutans, 6715, 48 h; summary of the method: as §1
Streptococcus mutans [3] = assay: Antibacterial activity against Streptococcus mutans 6715 assessed as inhibition of plaque formation in human teeth at 10^-1 M after 24 hrs; format: functional; details: Streptococcus mutans, 6715, 24 h; summary of the method: as §1
[4] = 1-Octanol-water partition coefficient, log P of the compound after 90 mins; format: physicochemical
Summary of the method: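 Partitioning between 1-octanol and water. Phase volume ratio and sample amount set so that the aqueous-layer absorbance fell mostly between 0.2 and 0.9 in a 1-cm cell. The aqueous concentration was read spectrophotometrically and the octanol concentration was taken by difference. P = C_octanol/C_H2O. At least triplicate determinations used different sample amounts, and the mean log P is reported.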

Streptococcus mutans [5] = assay: Antibacterial activity against Streptococcus mutans 6715 assessed as inhibition of plaque formation in human teeth at 10^-1 M after 48 hrs; format: functional; details: Streptococcus mutans, 6715, 48 h; summary of the method: as §1
Streptococcus mutans [6] = assay: Antibacterial activity against Streptococcus mutans 6715 assessed as growth inhibition at 10^-4 M after 24 hrs; format: functional; details: Streptococcus mutans, 6715, 24 h; read-out: GI
Summary of the method: (§2)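 Test compounds as HCl salts were added in aqueous solution to sterile trypticase broth with 50% sucrose stock, then inoculated with a 24-hr culture of S. mutans 6715. Cultures were incubated anaerobically (Gaspak) at 37°. Bacterial growth was scored at 24 and 48 hr, with a solvent control run concurrently.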

Streptococcus mutans [7] = assay: Antibacterial activity against Streptococcus mutans 6715 assessed as growth inhibition at 10^-5 M after 24 hrs; format: functional; details: Streptococcus mutans, 6715, 24 h; read-out: GI; summary of the method: as §2
Streptococcus mutans [8] = assay: Antibacterial activity against Streptococcus mutans 6715 assessed as growth inhibition at 10^-6 M after 48 hrs; format: functional; details: Streptococcus mutans, 6715, 48 h; read-out: GI; summary of the method: as §2
Streptococcus mutans [9] = assay: Antibacterial activity against Streptococcus mutans 6715 assessed as growth inhibition at 10^-6 M after 24 hrs; format: functional; details: Streptococcus mutans, 6715, 24 h; read-out: GI; summary of the method: as §2
Streptococcus mutans [10] = assay: Antibacterial activity against Streptococcus mutans 6715 assessed as growth inhibition at 10^-4 M after 48 hrs; format: functional; details: Streptococcus mutans, 6715, 48 h; read-out: GI; summary of the method: as §2
Streptococcus mutans [11] = assay: Antibacterial activity against Streptococcus mutans 6715 assessed as growth inhibition at 10^-5 M after 48 hrs; format: functional; details: Streptococcus mutans, 6715, 48 h; read-out: GI; summary of the method: as §2

| Structure (SMILES) | inhibition at 10000 µM (Streptococcus mutans [1]) [%] | inhibition at 10000 µM (Streptococcus mutans [2]) [%] | inhibition at 100000 µM (Streptococcus mutans [3]) [%] | logP at 1.5 h [4] | inhibition at 100000 µM (Streptococcus mutans [5]) [%] | inhibition of growth at 100 µM (Streptococcus mutans [6]) [%] | inhibition of growth at 10 µM (Streptococcus mutans [7]) [%] | inhibition of growth at 1 µM (Streptococcus mutans [8]) [%] | inhibition of growth at 1 µM (Streptococcus mutans [9]) [%] | inhibition of growth at 100 µM (Streptococcus mutans [10]) [%] | inhibition of growth at 10 µM (Streptococcus mutans [11]) [%] |
| --- | --- | --- | --- | --- | --- | --- | --- | --- | --- | --- | --- |
| CC(=O)c1ccc(O)c2ncccc12 [listing 1 of 2 here] | 60 | 60 | 100 | 1.8 | 100 | – | – | – | – | – | – |
| Oc1ccc(F)c2cccnc12 [listing 1 of 2 here] | – | – | – | – | – | 100 | 80 | 0 | 0 | 100 | 0 |
| O=Cc1ccc(O)c2ncccc12 [listing 1 of 2 here] | 40 | 40 | 100 | 1.63 | 80 | – | – | – | – | – | – |
| OCc1ccc(O)c2ncccc12 [listing 1 of 2 here] | – | – | – | – | – | 0 | – | – | – | 0 | – |
| OCc1ccc(O)c2ncccc12 [listing 2 of 2 here] | – | – | 0 | 1 | 0 | – | – | – | – | – | – |
| COCc1ccc(O)c2ncccc12 [listing 1 of 2 here] | 20 | 20 | 80 | 1.78 | 60 | – | – | – | – | – | – |
| Oc1ccc(I)c2cccnc12 [listing 1 of 2 here] | 80 | 20 | 100 | 3.27 | 100 | – | – | – | – | – | – |
| Oc1cccc2cccnc12 | – | – | – | – | – | 100 | 100 | 0 | 0 | 100 | 100 |
| O=C(O)Cc1ccc(O)c2ncccc12 [listing 1 of 2 here] | – | – | 0 | – | 0 | – | – | – | – | – | – |
| Oc1ccc(O)c2ncccc12 [listing 1 of 2 here] | 0 | 0 | 60 | 1.42 | 0 | – | – | – | – | – | – |
| O=C(O)Cc1ccc(O)c2ncccc12 [listing 2 of 2 here] | – | – | – | – | – | 0 | – | – | – | 0 | – |
| CCOC(=O)Cc1ccc(O)c2ncccc12 [listing 1 of 2 here] | 20 | 0 | 100 | 2.26 | 80 | – | – | – | – | – | – |
| Oc1ccc(O)c2ncccc12 [listing 2 of 2 here] | – | – | – | – | – | 0 | – | – | – | 0 | – |
| COC(=O)Cc1ccc(O)c2ncccc12 [listing 1 of 2 here] | 20 | 0 | 100 | 1.59 | 100 | – | – | – | – | – | – |
| Oc1ccc(I)c2cccnc12 [listing 2 of 2 here] | – | – | – | – | – | 100 | 100 | 0 | 0 | 100 | 60 |
| CC(=O)c1ccc(O)c2ncccc12 [listing 2 of 2 here] | – | – | – | – | – | 100 | 100 | 0 | 0 | 100 | 0 |
| N#CCc1ccc(O)c2ncccc12 [listing 1 of 2 here] | 0 | 0 | 80 | 1.81 | 80 | – | – | – | – | – | – |
| COCc1ccc(O)c2ncccc12 [listing 2 of 2 here] | – | – | – | – | – | 100 | 0 | – | – | 80 | – |
| Oc1cccc2cccnc12 [OXYQUINOLINE] | 0 | 0 | 100 | 1.94 | 100 | – | – | – | – | – | – |
| Oc1ccc(F)c2cccnc12 [listing 2 of 2 here] | 80 | 60 | 80 | 2.3 | 80 | – | – | – | – | – | – |
| O=Cc1ccc(O)c2ncccc12 [listing 2 of 2 here] | – | – | – | – | – | 100 | 0 | – | – | 100 | – |
| CCOC(=O)Cc1ccc(O)c2ncccc12 [listing 2 of 2 here] | – | – | – | – | – | 100 | 100 | 0 | 0 | 100 | 0 |
| N#CCc1ccc(O)c2ncccc12 [listing 2 of 2 here] | – | – | – | – | – | 80 | 0 | – | – | 20 | – |
| COC(=O)Cc1ccc(O)c2ncccc12 [listing 2 of 2 here] | – | – | – | – | – | 100 | 60 | 0 | 0 | 100 | 0 |
